The values below come from ChEMBL document CHEMBL4266029, “Zampanolides B-E from the Marine Sponge Cacospongia mycofijiensis: Potent Cytotoxic Macrolides with Microtubule-Stabilizing Activity” (J Nat Prod, 2018).

In experiment [1] the test system is HL-60. Put plainly: Cell cycle arrest in human HL60 cells assessed as accumulation at G1 phase at 1 uM after 18 hrs by propidium iodide staining based flow cytometry (reference value: 51%). The experiment is classed as functional. An outline of the steps:
(§1)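 HL-60 cells seeded at 1 × 10^5 cells/well, exposed to 1 μM compound for 18 h at 37 °C. Stained 30 min in the dark with propidium iodide (0.05 mg/mL in 0.1% sodium citrate, 0.1% Triton X-100, 100 μg/mL RNase), then DNA content read by flow cytometry. Reported as % cells in each phase; n = 2 replicates from a single experiment.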
(In general: In flow cytometry, cells or beads pass a laser one at a time.)

The subject of experiment [2] is HL-60. Put plainly: Cell cycle arrest in human HL60 cells assessed as accumulation at S phase at 1 uM after 18 hrs by propidium iodide staining based flow cytometry (reference value: 27%). It counts as functional. An outline of the steps: as §1
The species entered for experiment [3] is Sus scrofa. Put plainly: Induction of porcine tubulin polymerization assessed as microtubule stabilization at 2.8 uM measured at 1 min interval over 100 mins. A digest of the protocol:
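Fluorescence-based assay with purified porcine brain tubulin, no microtubule-associated proteins, glycerol omitted from polymerization buffer. Compound at 2.8 μM final, paclitaxel 2.8 μM as positive control, vehicle control. Tubulin buffer added immediately before reading. Kinetic read at 37 °C, λex 360/λem 450 nm, every 1 min for 100 min. n = 3 replicates, single preparation.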

Experiment [4] relates to HL-60. Put plainly: Cell cycle arrest in human HL60 cells assessed as accumulation at G2/M phase at 1 uM after 18 hrs by propidium iodide staining based flow cytometry (reference value: 22%). It counts as functional. An outline of the steps:
as §1

For experiment [5], the system named is HL-60. Put plainly: Antiproliferative activity against human HL60 cells after 72 hrs by MTT assay. Particulars: HL-60, 72 h. The experiment is classed as functional, cell-based. An outline of the steps: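 HL-60 cells seeded at 1 × 10^4 cells/well, exposed to 2-fold serial dilutions with paclitaxel as positive control, 72 h at 37 °C. MTT (5 mg/mL in PBS) added for 2 h at 37 °C. Formazan dissolved overnight at 37 °C in 10% SDS/45% dimethylformamide, absorbance read at 570 nm. n = 3 independent experiments, two technical replicates each.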
Background: Formazan colour is commonly taken as a measure of viable cells.

The species named for experiment [6] is Sus scrofa. Put plainly: Induction of porcine tubulin polymerization assessed as microtubule stabilization at 27 uM measured at 1 min interval over 100 mins. An outline of the steps: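 Fluorescence-based in vitro assay with purified porcine brain tubulin, run without microtubule-associated proteins and with glycerol omitted from the polymerization buffer. Compound at 27 μM final, with tubulin buffer added just before reading. Kinetic read at 37 °C, λex 360/λem 450 nm, every 1 min for 100 min. n = 3 replicates from a single preparation.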

The source made the active and inactive calls. No cut-off for these calls is given here.

On to `CC(=O)O[C@H]1C(=O)[C@@]2(C)[C@H]([C@H](OC(=O)c3ccccc3)[C@]3(O)C[C@H](OC(=O)[C@H](O)[C@@H](NC(=O)c4ccccc4)c4ccccc4)C(C)=C1C3(C)C)[C@]1(OC(C)=O)CO[C@@H]1C[C@@H]2O` [PACLITAXEL], for which the Activity was 18% in experiment [1], 24% in experiment [2] and 58% in experiment [4]. Besides, the outcome in experiment [3] was Active.
In general, IC50 refers to the concentration needed to halve the response being measured. A lower IC50 goes with inhibition by little substance. On to `C=C1C[C@@H]2C/C=C/C(=O)C/C(C)=C\C=C\C(=O)O[C@H]([C@H](O)NC(=O)/C=C\C=C\C)C/C(C)=C/[C@H](C1)O2` [ZAMPANOLIDE], for which the Activity in experiment [1] stood at 18%; in experiment [2], 28%; in experiment [4], 54%. Besides, in experiment [3], the outcome was Active. The compound further displayed an IC50 in experiment [5] of 3.2 nM.
In the case of `C=C1C[C@@H]2CCCC(=O)C/C(C)=C\C=C\C(=O)O[C@H]([C@H](O)NC(=O)/C=C\C=C\C)C/C(C)=C/[C@H](C1)O2`, the Activity worked out at 44% in experiment [1], 25% in experiment [2] and 30% in experiment [4]. The half-maximal inhibitory concentration (IC50) in experiment [5] was 300 nM. In addition, in experiment [6], the result was inactive.
For `C=C1C[C@@H]2C/C=C/C(=O)C/C(C)=C\C=C\C(=O)O[C@H]([C@H](O)NC(=O)/C=C/C=C\C)C/C(C)=C/[C@H](C1)O2`, the Activity in experiment [1] worked out at 19%; in experiment [2], 26%; in experiment [4], 55%. Moreover, the outcome in experiment [3] was Active. In experiment [5], the IC50 worked out at 5.3 nM.
Turning to `C=C1C[C@@H]2C/C=C/C(=O)C/C(C)=C/C=C/C(=O)O[C@H]([C@H](O)NC(=O)/C=C\C=C\C)C/C(C)=C/[C@H](C1)O2`, the Activity stood at 16% in experiment [1], 30% in experiment [2] and 54% in experiment [4]. Moreover, the outcome in experiment [3] was Active. Besides, 3.3 nM corresponded to half-maximal inhibition in experiment [5] (IC50).
For the compound `C=C1C[C@@H]2C/C=C/C(=O)C/C(C)=C\C=C\C(=O)O[C@H](C=O)C/C(C)=C/[C@H](C1)O2`, the figures for the Activity in experiment [1], in experiment [2] and in experiment [4] were 17%, 29% and 54%, respectively. This compound yielded an IC50 in experiment [5] of 240 nM. Moreover, in experiment [6], the result was inactive.
